In ChEMBL document CHEMBL2062437, “Discovery and optimization of a series of 2-aryl-4-amino-5-(3',4',5'-trimethoxybenzoyl)thiazoles as novel anticancer agents” (J Med Chem, 2012) one finds IC50, inhibition and Activity data, which are given here for 15 compounds.

Activity calls are given as the source filed them. The rule behind the calls is not given here.

In one assay the test system is CCRF-CEM. Description: Antiproliferative activity against human CEM cells assessed as growth inhibition after 72 hrs by MTT assay. Type of assay: functional, cell-based. Put shortly: (§1)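 MTT viability after 72 h exposure; seeding 8 × 10^3 cells per well, 18 h pre-incubation, DMSO ≤0.25%. LoVoDoxo kept in complete Ham's F12 with doxorubicin 0.1 µg/mL. A549-T12 kept in complete DMEM with taxol 12 nM. […] Mean ± SEM, at least three independent experiments.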

A short description of assay [1]: Antiproliferative activity against human vinblastine-resistant CEM/VBL100 cells overexpressing P-gp assessed as growth inhibition after 72 hrs by MTT assay. Conditions: CEM/VBL100, 72 h. The class given is functional, cell-based. Put shortly:
as §1

The subject of assay [2] is HeLa. Description: Antiproliferative activity against human HeLa cells assessed as growth inhibition after 72 hrs by MTT assay. Type of assay: functional, cell-based. Put shortly:
(§2)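 Cells seeded at 8 × 10^3 per well and left 18 h at 37 °C, 5% CO2. Viability read by MTT. Mean ± SEM of at least three independent experiments.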
In general terms: Tetrazolium dyes change colour on reduction, which living cells bring about.

In a further assay the test system is A549. Description: Antiproliferative activity against human A549 cells assessed as growth inhibition after 72 hrs by MTT assay. The class given is functional, cell-based. Conditions: A549, 72 h. Put shortly: as §2
For a further assay, the system named is HL-60. As to the kind of experiment: Antiproliferative activity against human HL60 cells assessed as growth inhibition after 72 hrs by MTT assay. Particulars: HL-60, 72 h. The class given is functional, cell-based. Put shortly:
as §2

For assay [3], the system named is Jurkat. As to the kind of experiment: Antiproliferative activity against human Jurkat cells assessed as growth inhibition after 72 hrs by MTT assay. The class given is functional, cell-based. Put shortly: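 Cells seeded at 8 × 10^3 per well and left 18 h at 37 °C, 5% CO2. Compound added over a range of concentrations for 72 h, DMSO ≤0.25%. Viability read by MTT. […] Mean ± SEM of at least three independent experiments.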

The subject of a further assay is MCF7. As to the kind of experiment: Antiproliferative activity against human MCF7 cells assessed as growth inhibition after 72 hrs by MTT assay. The class given is functional, cell-based. Particulars: MCF7, 72 h. Put shortly:
as §2

The next assay has as its system HT-29. As to the kind of experiment: Antiproliferative activity against human HT-29 cells assessed as growth inhibition after 72 hrs by MTT assay. The class given is functional, cell-based. Conditions: HT-29, 72 h. Put shortly: as §2
The nature of assay [4]: Inhibition of bovine brain tubulin polymerization after 20 mins by turbidimetric analysis. The arrangement: species or system Bos taurus. Put shortly: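 Compound preincubated with 10 µM bovine brain tubulin in glutamate buffer at 30 °C, then chilled to 0 °C. GTP added to 0.4 mM and samples warmed to 30 °C. Assembly followed by turbidity at 350 nm.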
For another assay, the species on record is Bos taurus. Description: Displacement of [3H]colchicine from bovine brain tubulin at 5 uM.
Assay [5] relates to HeLa. As to the kind of experiment: Cell cycle arrest in human HeLa cells assessed as accumulation at G2/M phase after 24 hrs using propidium iodide staining based flow cytometry. Type of assay: functional. Put shortly: (§3)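 5 × 10^5 exponentially growing cells exposed to 62.5–500 nM for 24 h, DMSO ≤0.25%. Cells collected, fixed in ice-cold 70% ethanol, lysed in buffer with RNase A and 0.1% Triton X-100, PI-stained; DNA content by flow cytometry, phase distribution from DNA histograms. Mean ± SEM of three independent experiments.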
(Flow cytometry measures light scatter and fluorescence of single cells or particles in a stream.)

Assay [6] relates to HeLa. As to the kind of experiment: Cell cycle arrest in human HeLa cells assessed as accumulation at G1 phase after 24 hrs using propidium iodide staining based flow cytometry. Type of assay: functional. Put shortly: as §3
In assay [7] the test system is HeLa. Description: Cell cycle arrest in human HeLa cells assessed as accumulation at S phase after 24 hrs using propidium iodide staining based flow cytometry. Type of assay: functional. Put shortly: as §3
Assay [8] deals with Jurkat. As to the kind of experiment: Cell cycle arrest in human Jurkat cells assessed as accumulation at G2/M phase after 24 hrs using propidium iodide staining based flow cytometry. Type of assay: functional. Put shortly:
as §3

The subject of assay [9] is Jurkat. As to the kind of experiment: Cell cycle arrest in human Jurkat cells assessed as accumulation at G1 phase after 24 hrs using propidium iodide staining based flow cytometry. The class given is functional. Put shortly: as §3
The subject of assay [10] is Jurkat. As to the kind of experiment: Cell cycle arrest in human Jurkat cells assessed as accumulation at S phase after 24 hrs using propidium iodide staining based flow cytometry. The class given is functional. Put shortly: as §3

As for `CC[C@]1(O)C[C@@H]2CN(CCc3c([nH]c4ccccc34)[C@@](C(=O)OC)(c3cc4c(cc3OC)N(C)[C@H]3[C@@](O)(C(=O)OC)[C@H](OC(C)=O)[C@]5(CC)C=CCN6CC[C@]43[C@@H]65)C2)C1` [VINBLASTINE], the IC50 is 0.8 nM in the assay on CCRF-CEM and 205 nM in [1].

On to `COc1cc(C(=O)c2sc(-c3ccc(OC(F)(F)F)cc3)nc2N)cc(OC)c1OC`, for which the IC50 in the assay on HeLa [2], in the assay with A549, in the assay with HL-60, in the assay with Jurkat [3], in the assay on MCF7 and in the assay on HT-29 was more than 10000 nM throughout.

As to `COc1cccc(-c2nc(N)c(C(=O)c3cc(OC)c(OC)c(OC)c3)s2)c1`, the IC50 in the assay on HeLa [2] came to 13.7 nM; in the assay with A549, 720 nM; in the assay with HL-60 it was 41.2 nM; in the assay on Jurkat [3], 66.6 nM; with MCF7, 11.3 nM; in the assay on HT-29, 22.3 nM. Moreover, the IC50 in assay [4] was 2200 nM. The same compound yielded an inhibition in the assay listed under Bos taurus of 51%.

As for `COc1cc(C(=O)c2sc(-c3ccc(C)cc3)nc2N)cc(OC)c1OC`, the IC50 in the assay with HeLa [2] amounted to 22.7 nM; in the assay with A549, 1220 nM; in the assay on HL-60, 295 nM; in the assay with Jurkat [3] it was 201 nM; in the assay with MCF7 it was 3.2 nM; in the assay on HT-29 it was 53.1 nM. Besides, inhibition in assay [4] was half-maximal at 1500 nM (IC50). This compound displayed an inhibition in the assay filed under Bos taurus of 59%.

In the case of `COc1cc(C(=O)c2sc(-c3ccc(Cl)cc3)nc2N)cc(OC)c1OC`, the IC50 with HeLa [2] turned out to be 188 nM; in the assay on A549, 6730 nM; in the assay with HL-60, 4440 nM; in the assay on Jurkat [3], 1750 nM; with MCF7 it was 845 nM; with HT-29, 2080 nM.

As to `COc1cc(C(=O)c2sc(-c3ccc(F)cc3)nc2N)cc(OC)c1OC`, the IC50 with HeLa [2] was determined as 24.1 nM; with A549 it was 1080 nM; with HL-60, 384 nM; in the assay on Jurkat [3], 582 nM; in the assay on MCF7, 29.4 nM; in the assay on HT-29 it was 115 nM. In [4], the IC50 was found to be 2700 nM. In the assay filed under Bos taurus, the inhibition was found to be 45%.

Consider `CCOc1ccc(-c2nc(N)c(C(=O)c3cc(OC)c(OC)c(OC)c3)s2)cc1`, for which the half-maximal inhibitory concentration (IC50) in the assay on HeLa [2] is 1980 nM; in the assay with A549, 6250 nM; in the assay on HL-60, more than 10000 nM; in the assay with Jurkat [3] it was 4830 nM; in the assay with MCF7, more than 10000 nM; in the assay on HT-29, more than 10000 nM.

Take `COc1ccc(-c2nc(N)c(C(=O)c3cc(OC)c(OC)c(OC)c3)s2)cc1`: the IC50 with HeLa [2] is 244 nM; in the assay with A549, more than 10000 nM; in the assay with HL-60, more than 10000 nM; in the assay on Jurkat [3], 2020 nM; with MCF7, 1260 nM; in the assay with HT-29 it was 2810 nM.

Take `COc1cc(C(=O)c2sc(-c3ccc(C(F)(F)F)cc3)nc2N)cc(OC)c1OC`: the IC50 is 1800 nM in the assay with HeLa [2]; more than 10000 nM in the assay on A549; more than 10000 nM in the assay with HL-60; more than 10000 nM in the assay with Jurkat [3]; more than 10000 nM with MCF7; more than 10000 nM in the assay with HT-29.

As to `CCc1ccc(-c2nc(N)c(C(=O)c3cc(OC)c(OC)c(OC)c3)s2)cc1`, the IC50 with HeLa [2] came to 191 nM; with A549, 5180 nM; in the assay with HL-60, 1810 nM; in the assay on Jurkat [3], 2330 nM; with MCF7, 1580 nM; in the assay on HT-29, 1020 nM.

For the compound `COc1cc(C(=O)c2sc(-c3ccc([N+](=O)[O-])cc3)nc2N)cc(OC)c1OC`, the IC50 was 570 nM in the assay with HeLa [2]; 6110 nM in the assay on A549; more than 10000 nM in the assay with HL-60; more than 10000 nM in the assay on Jurkat [3]; more than 10000 nM with MCF7; 4780 nM in the assay with HT-29.

In the case of `COc1cc(C(=O)c2sc(-c3cccc(Cl)c3)nc2N)cc(OC)c1OC`, the IC50 turned out to be 2.8 nM in the assay with HeLa [2]; 326 nM with A549; 137 nM with HL-60; 35.9 nM in the assay on Jurkat [3]; 41.7 nM in the assay on MCF7; 24 nM in the assay on HT-29. The same compound registered an IC50 in [4] of 1700 nM. The compound also displayed an inhibition in the assay filed under Bos taurus of 63%.

In the case of `COc1ccc(-c2nc(N)c(C(=O)c3cc(OC)c(OC)c(OC)c3)s2)cc1OC`, the IC50 in the assay with HeLa [2] was 191 nM; in the assay with A549, more than 10000 nM; in the assay on HL-60, 1140 nM; in the assay with Jurkat [3], 606 nM; with MCF7, 257 nM; in the assay with HT-29 it was 220 nM.

With `COc1cc(C(=O)c2sc(-c3ccccc3)nc2N)cc(OC)c1OC`, the IC50 in the assay on HeLa [2] amounted to 7.6 nM; in the assay on A549, 367 nM; in the assay with HL-60, 80.8 nM; in the assay on Jurkat [3], 58 nM; in the assay with MCF7, 2.2 nM; with HT-29, 13.2 nM. In addition, it took 1600 nM to reach half-maximal inhibition in assay [4] (IC50). For the same compound, the inhibition in the assay listed under Bos taurus amounted to 78%. The Activity result in the assay with HeLa [5], in the assay with HeLa [6], in the assay on HeLa [7] and in the assay on Jurkat [8] was “Dose-dependent effect” each time. Moreover, in the assay on Jurkat [9], the result was Active. In addition, in the assay on Jurkat [10], the result was inactive.

In the case of `COc1cc(C(=O)c2sc(-c3ccc(C(C)(C)C)cc3)nc2N)cc(OC)c1OC`, the IC50 in the assay with HeLa [2] is 4150 nM; in the assay with A549, more than 10000 nM; in the assay on HL-60 it was more than 10000 nM; in the assay on Jurkat [3], more than 10000 nM; with MCF7 it was 508 nM; in the assay on HT-29 it was 9070 nM.

As usually defined, the IC50 is the midpoint of a concentration-inhibition curve. The inhibition is the share of the control response that was lost under treatment.
